Results from ChEMBL document CHEMBL4811305, “Development of potent and selective Cathepsin C inhibitors free of aortic binding liability by application of a conformational restriction strategy” (Bioorg Med Chem Lett, 2021).

Experiments:
Dipeptidyl peptidase 1 [1] = target: T1, Dipeptidyl peptidase 1 (Homo sapiens, UniProt P53634); assay: Inhibition of human cathepsin C at 1 uM relative to control
Dipeptidyl peptidase 1 [2] = target: T1, Dipeptidyl peptidase 1; assay: Inhibition of human cathepsin C at 10 uM relative to control
Dipeptidyl peptidase 1 [3] = target: T1, Dipeptidyl peptidase 1; assay: Inhibition of human cathepsin C
How it was run: (§1)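 Values are means of two independent experiments, each run in duplicate.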

Dipeptidyl peptidase 1 [4] = target: T1, Dipeptidyl peptidase 1; assay: Inhibition of cellular cathepsin C (unknown origin); how it was run: as §1
[5] = Aldehyde reactivity of the compound in 0.1M phosphate buffer assessed as compound remaining at pH 7.4 measured after 15 hrs in presence of propionaldehyde by HPLC-UV analysis; assay type: ADME; conditions: phosphate buffer with propionaldehyde, read-out: Stabilty
How it was run: (§2)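 Each compound was spiked in bulk into propionaldehyde dissolved in 0.1 M phosphate buffer, pH 7.4. Aliquots were taken at intervals and analysed by HPLC-UV to give percent parent remaining, with incubations lasting up to 15 h. Half-life was calculated from the disappearance of parent. Where no analyte remained at 15 h, only the 2 h data were used. Adduct identity was confirmed as molecular ion +40 amu. This was a single experiment (n = 1).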

[6] = Half life of the compound in 0.1M phosphate buffer at pH 7.4 by HPLC-UV analysis; assay type: physicochemical; how it was run: as §2
Homo sapiens [7] = organism: Homo sapiens; assay: Selectivity for human cathepsin C over cathepsin K (unknown origin)
[8] = Metabolic stability in human liver microsomes assessed as compound remaining measured after 60 mins; assay type: ADME, Microsome; conditions: read-out: Stabilty
How it was run: (§3)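 The readout was percent of parent remaining after 60 min incubation with liver microsomal preparations. Values are the mean of three replicates ± SD.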

[9] = Metabolic stability in rat liver microsomes assessed as compound remaining measured after 60 mins; assay type: ADME, Microsome; conditions: read-out: Stabilty; how it was run: as §3
[10] = Metabolic stability in mouse liver microsomes assessed as compound remaining measured after 60 mins; assay type: ADME, Microsome; conditions: read-out: Stabilty; how it was run: as §3
CYP1A2 [11] = target: T2, CYP1A2 (Homo sapiens, UniProt P05177); assay: Inhibition of CYP1A2 (unknown origin) at 1 uM relative to control; assay type: ADME
T2 sequence (P05177 whole entry): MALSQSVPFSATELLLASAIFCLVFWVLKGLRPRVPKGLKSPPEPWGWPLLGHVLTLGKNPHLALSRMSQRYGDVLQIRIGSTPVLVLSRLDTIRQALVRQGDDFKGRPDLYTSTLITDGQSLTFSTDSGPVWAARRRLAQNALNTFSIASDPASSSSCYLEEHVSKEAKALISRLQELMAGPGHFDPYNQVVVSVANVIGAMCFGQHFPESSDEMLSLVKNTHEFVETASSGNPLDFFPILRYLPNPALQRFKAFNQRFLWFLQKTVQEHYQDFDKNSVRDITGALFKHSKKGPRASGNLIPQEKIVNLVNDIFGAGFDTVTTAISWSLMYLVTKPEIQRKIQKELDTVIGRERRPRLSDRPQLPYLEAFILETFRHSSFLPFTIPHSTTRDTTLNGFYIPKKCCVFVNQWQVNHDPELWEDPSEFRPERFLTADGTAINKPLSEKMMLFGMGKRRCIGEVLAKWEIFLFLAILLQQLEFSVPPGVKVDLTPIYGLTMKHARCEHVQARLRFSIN

CYP1A2 [12] = target: T2, CYP1A2; assay: Inhibition of CYP1A2 (unknown origin) at 10 uM relative to control; assay type: ADME
CYP2D6 [13] = target: T3, CYP2D6 (Homo sapiens, UniProt P10635); assay: Inhibition of CYP2D6 (unknown origin) at 1 uM relative to control; assay type: ADME
T3 sequence (P10635 whole entry): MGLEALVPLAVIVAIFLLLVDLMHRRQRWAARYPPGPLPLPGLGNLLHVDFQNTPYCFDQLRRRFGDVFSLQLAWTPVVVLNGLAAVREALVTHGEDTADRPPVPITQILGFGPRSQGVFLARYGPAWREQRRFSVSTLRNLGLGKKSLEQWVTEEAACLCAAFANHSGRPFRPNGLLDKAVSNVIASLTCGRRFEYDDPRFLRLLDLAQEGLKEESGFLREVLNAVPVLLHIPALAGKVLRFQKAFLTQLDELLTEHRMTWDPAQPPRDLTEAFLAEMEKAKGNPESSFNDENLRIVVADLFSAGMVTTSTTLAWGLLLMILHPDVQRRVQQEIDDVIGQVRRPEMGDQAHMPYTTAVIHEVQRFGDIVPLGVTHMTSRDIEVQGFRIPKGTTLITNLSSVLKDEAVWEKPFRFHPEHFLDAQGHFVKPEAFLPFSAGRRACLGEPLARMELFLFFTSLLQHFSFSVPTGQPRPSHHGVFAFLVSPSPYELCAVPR

CYP2D6 [14] = target: T3, CYP2D6; assay: Inhibition of CYP2D6 (unknown origin) at 10 uM relative to control; assay type: ADME
CYP3A4 [15] = target: T4, CYP3A4 (Homo sapiens, UniProt P08684); assay: Inhibition of CYP3A4 (unknown origin) at 1 uM relative to control; assay type: ADME
T4 sequence (P08684 whole entry): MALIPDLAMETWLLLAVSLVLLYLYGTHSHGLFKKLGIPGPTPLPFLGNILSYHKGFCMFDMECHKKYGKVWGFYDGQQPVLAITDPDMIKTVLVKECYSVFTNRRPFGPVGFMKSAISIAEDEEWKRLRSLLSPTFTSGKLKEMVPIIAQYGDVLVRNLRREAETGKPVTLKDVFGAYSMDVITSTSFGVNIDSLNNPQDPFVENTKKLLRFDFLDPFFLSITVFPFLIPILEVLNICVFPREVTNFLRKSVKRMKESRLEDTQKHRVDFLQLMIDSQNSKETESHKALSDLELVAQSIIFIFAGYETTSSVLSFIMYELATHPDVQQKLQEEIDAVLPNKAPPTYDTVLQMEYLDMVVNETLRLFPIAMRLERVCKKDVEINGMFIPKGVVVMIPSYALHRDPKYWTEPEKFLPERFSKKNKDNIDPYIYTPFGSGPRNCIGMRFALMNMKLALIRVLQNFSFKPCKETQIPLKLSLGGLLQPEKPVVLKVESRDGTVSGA

CYP3A4 [16] = target: T4, CYP3A4; assay: Inhibition of CYP3A4 (unknown origin) at 10 uM relative to control; assay type: ADME
CYP2C9 [17] = target: T5, CYP2C9 (Homo sapiens, UniProt P11712); assay: Inhibition of CYP2C9 (unknown origin) at 1 uM relative to control; assay type: ADME
T5 sequence (P11712 whole entry): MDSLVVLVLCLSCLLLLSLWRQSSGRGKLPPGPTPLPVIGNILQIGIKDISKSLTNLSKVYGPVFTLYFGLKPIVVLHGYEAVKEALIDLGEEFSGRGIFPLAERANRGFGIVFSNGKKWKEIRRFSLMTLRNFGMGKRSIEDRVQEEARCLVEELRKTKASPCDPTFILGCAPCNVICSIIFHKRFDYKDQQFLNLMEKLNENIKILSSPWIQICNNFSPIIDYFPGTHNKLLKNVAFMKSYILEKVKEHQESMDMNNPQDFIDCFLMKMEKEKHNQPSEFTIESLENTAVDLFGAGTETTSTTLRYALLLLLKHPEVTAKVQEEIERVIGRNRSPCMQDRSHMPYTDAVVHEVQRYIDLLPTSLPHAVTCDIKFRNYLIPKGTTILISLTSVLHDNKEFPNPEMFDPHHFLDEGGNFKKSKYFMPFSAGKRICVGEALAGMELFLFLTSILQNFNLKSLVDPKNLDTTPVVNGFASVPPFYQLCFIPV

CYP2C9 [18] = target: T5, CYP2C9; assay: Inhibition of CYP2C9 (unknown origin) at 10 uM relative to control; assay type: ADME
CYP2C19 [19] = target: T6, CYP2C19 (Homo sapiens, UniProt P33261); assay: Inhibition of CYP2C19 (unknown origin) at 1 uM relative to control; assay type: ADME
T6 sequence (P33261 whole entry): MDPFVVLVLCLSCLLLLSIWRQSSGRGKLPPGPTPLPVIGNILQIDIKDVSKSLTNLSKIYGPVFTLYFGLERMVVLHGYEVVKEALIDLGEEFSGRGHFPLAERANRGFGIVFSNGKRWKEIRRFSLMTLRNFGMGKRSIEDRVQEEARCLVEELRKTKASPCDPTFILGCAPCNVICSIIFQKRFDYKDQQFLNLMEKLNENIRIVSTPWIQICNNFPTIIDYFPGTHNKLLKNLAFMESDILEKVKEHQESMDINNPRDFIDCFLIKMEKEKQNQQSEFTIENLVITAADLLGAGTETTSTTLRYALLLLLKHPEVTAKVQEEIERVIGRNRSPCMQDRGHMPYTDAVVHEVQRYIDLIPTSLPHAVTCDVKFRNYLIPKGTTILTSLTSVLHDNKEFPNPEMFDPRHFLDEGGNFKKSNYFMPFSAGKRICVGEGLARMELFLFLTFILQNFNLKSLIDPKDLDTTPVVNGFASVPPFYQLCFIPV

CYP2C19 [20] = target: T6, CYP2C19; assay: Inhibition of CYP2C19 (unknown origin) at 10 uM relative to control; assay type: ADME
CYP2C8 [21] = target: T7, CYP2C8 (Homo sapiens, UniProt P10632); assay: Inhibition of CYP2C8 (unknown origin) at 1 uM relative to control; assay type: ADME
T7 sequence (P10632 whole entry): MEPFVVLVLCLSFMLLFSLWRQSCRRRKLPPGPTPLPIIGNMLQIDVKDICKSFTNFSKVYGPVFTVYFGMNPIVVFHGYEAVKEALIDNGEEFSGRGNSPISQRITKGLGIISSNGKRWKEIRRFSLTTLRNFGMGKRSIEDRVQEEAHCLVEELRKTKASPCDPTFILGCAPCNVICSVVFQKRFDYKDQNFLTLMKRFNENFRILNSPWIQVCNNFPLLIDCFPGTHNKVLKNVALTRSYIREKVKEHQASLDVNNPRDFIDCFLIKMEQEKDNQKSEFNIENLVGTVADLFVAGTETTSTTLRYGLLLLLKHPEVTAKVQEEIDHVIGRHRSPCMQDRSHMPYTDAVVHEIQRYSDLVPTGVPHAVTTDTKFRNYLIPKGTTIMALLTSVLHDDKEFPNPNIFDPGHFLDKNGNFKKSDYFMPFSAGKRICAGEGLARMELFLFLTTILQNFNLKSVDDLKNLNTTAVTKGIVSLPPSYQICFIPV

CYP2C8 [22] = target: T7, CYP2C8; assay: Inhibition of CYP2C8 (unknown origin) at 10 uM relative to control; assay type: ADME
Homo sapiens [23] = organism: Homo sapiens; assay: Selectivity for human cathepsin C over cathepsin L (unknown origin)
Homo sapiens [24] = organism: Homo sapiens; assay: Selectivity for human cathepsin C over cathepsin S (unknown origin)
Homo sapiens [25] = organism: Homo sapiens; assay: Selectivity for human cathepsin C over cathepsin B (unknown origin)
[26] = Stability of the compound in human plasma; assay type: ADME, cell-free
[27] = Stability of the compound in mouse plasma; assay type: ADME, cell-free
[28] = Stability of the compound in rat plasma; assay type: ADME, cell-free
[29] = Aldehyde reactivity of the compound in 0.1M phosphate buffer assessed as compound remaining at pH 7.4 measured after 2 hrs in presence of propionaldehyde by HPLC-UV analysis; assay type: ADME; conditions: phosphate buffer with propionaldehyde, read-out: Stabilty; how it was run: as §2
[30] = Aldehyde reactivity of the compound in 0.1M phosphate buffer assessed as compound remaining at pH 7.4 measured after 1 hr in presence of propionaldehyde by HPLC-UV analysis; assay type: ADME; conditions: phosphate buffer with propionaldehyde, read-out: Stabilty; how it was run: as §2

T1 sequence (P53634 25-134 limits assumed): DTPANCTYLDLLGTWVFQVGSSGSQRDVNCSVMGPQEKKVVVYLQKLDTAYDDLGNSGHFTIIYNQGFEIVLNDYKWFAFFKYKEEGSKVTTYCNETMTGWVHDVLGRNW
T1 sequence (P53634 231-394 limits assumed): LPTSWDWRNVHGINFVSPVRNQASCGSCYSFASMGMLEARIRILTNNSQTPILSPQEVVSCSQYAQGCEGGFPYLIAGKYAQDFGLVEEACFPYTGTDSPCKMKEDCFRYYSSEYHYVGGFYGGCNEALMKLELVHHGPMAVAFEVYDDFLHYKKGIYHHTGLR
T1 sequence (P53634 395-463 limits assumed): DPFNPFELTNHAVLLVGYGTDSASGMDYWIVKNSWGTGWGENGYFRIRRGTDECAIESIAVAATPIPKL

Compound: N#Cc1ccc(-c2ccc(C[C@@H](C#N)NC(=O)[C@@H]3CC4(CCCCC4)CN3)cc2)cc1
- inhibition (Dipeptidyl peptidase 1 [1]): 84.3%
- inhibition (Dipeptidyl peptidase 1 [2]): 99.3%
- IC50 (Dipeptidyl peptidase 1 [3]): 228 nM

Compound: N#Cc1ccc(-c2ccc(C[C@@H](C#N)NC(=O)[C@@H]3C[C@H]4CCC[C@H]4N3)cc2)cc1
- inhibition (Dipeptidyl peptidase 1 [1]): 85.6%
- inhibition (Dipeptidyl peptidase 1 [2]): 98.2%
- IC50 (Dipeptidyl peptidase 1 [3]): 77.7 nM
- IC50 (Dipeptidyl peptidase 1 [4]): 79.1 nM
- remaining at 15 h [5]: 7%
- half-life [6]: 5.3 h

Compound: N#Cc1ccc(-c2ccc(C[C@@H](C#N)NC(=O)[C@H]3CN4CCC[C@H]4CN3)cc2)cc1
- inhibition (Dipeptidyl peptidase 1 [1]): 68.3%
- inhibition (Dipeptidyl peptidase 1 [2]): 95%
- IC50 (Dipeptidyl peptidase 1 [3]): 394 nM

Compound: N#Cc1ccc(-c2ccc(C[C@@H](C#N)NC(=O)[C@@H]3C[C@@H]4CCC[C@@H]4N3)cc2)cc1
- inhibition (Dipeptidyl peptidase 1 [1]): 99.2%
- inhibition (Dipeptidyl peptidase 1 [2]): 100%
- IC50 (Dipeptidyl peptidase 1 [3]): 9.27 nM
- IC50 (Dipeptidyl peptidase 1 [4]): 699 nM
- Selectivity ratio (Homo sapiens [7]): 93
- remaining at 15 h [5]: 97%
- half-life [6]: > 15 h
- remaining at 1 h [8]: 1%
- remaining at 1 h [9]: 3%
- remaining at 1 h [10]: 6%
- inhibition at 1 µM (CYP1A2 [11]): 15.2%
- inhibition at 10 µM (CYP1A2 [12]): 43.7%
- inhibition at 1 µM (CYP2D6 [13]): 69.7%
- inhibition at 10 µM (CYP2D6 [14]): 88.3%
- inhibition at 1 µM (CYP3A4 [15]): 2.2%
- inhibition at 10 µM (CYP3A4 [16]): 33.8%
- inhibition at 1 µM (CYP2C9 [17]): 12%
- inhibition at 10 µM (CYP2C9 [18]): 32.4%
- inhibition at 1 µM (CYP2C19 [19]): 17.1%
- inhibition at 10 µM (CYP2C19 [20]): 38.4%
- inhibition at 1 µM (CYP2C8 [21]): 11.8%
- inhibition at 10 µM (CYP2C8 [22]): 40.1%
- Selectivity ratio (Homo sapiens [23]): 10800
- Selectivity ratio (Homo sapiens [24]): 4400
- Selectivity ratio (Homo sapiens [25]): 2260
- Stabilty [26]: Stable
- Stabilty [27]: Stable
- Stabilty [28]: Stable

Compound: N#Cc1ccc(-c2ccc(C[C@@H](C#N)NC(=O)[C@@H]3CCCN3)cc2)cc1
- inhibition (Dipeptidyl peptidase 1 [1]): 91.5%
- inhibition (Dipeptidyl peptidase 1 [2]): 99.1%
- IC50 (Dipeptidyl peptidase 1 [3]): 91.5 nM
- remaining at 2 h [29]: 8.5%
- half-life [6]: 0.56 h

Compound: N#Cc1ccc(-c2ccc(C[C@@H](C#N)NC(=O)[C@H]3CN4CCC[C@@H]4CN3)cc2)cc1
- inhibition (Dipeptidyl peptidase 1 [1]): 1.11%
- inhibition (Dipeptidyl peptidase 1 [2]): 1.11%

Compound: N#Cc1ccc(-c2ccc(C[C@@H](C#N)NC(=O)[C@@H]3CC4(CC4)CN3)cc2)cc1
- inhibition (Dipeptidyl peptidase 1 [1]): 92.4%
- inhibition (Dipeptidyl peptidase 1 [2]): 99.5%
- IC50 (Dipeptidyl peptidase 1 [3]): 77.6 nM

Compound: N#Cc1ccc(-c2ccc(C[C@@H](C#N)NC(=O)[C@@H]3COCCN3)cc2)cc1
- inhibition (Dipeptidyl peptidase 1 [1]): 75.5%
- inhibition (Dipeptidyl peptidase 1 [2]): 96.3%
- IC50 (Dipeptidyl peptidase 1 [3]): 308 nM
- IC50 (Dipeptidyl peptidase 1 [4]): 9720 nM
- remaining at 15 h [5]: 48%
- half-life [6]: 15.8 h

Compound: N#Cc1ccc(-c2ccc(C[C@@H](C#N)NC(=O)[C@H]3COCCN3)cc2)cc1
- inhibition (Dipeptidyl peptidase 1 [1]): 2.2%
- inhibition (Dipeptidyl peptidase 1 [2]): 14.2%

Compound: N#Cc1ccc(-c2ccc(C[C@@H](C#N)NC(=O)[C@@H]3CC4(CCCC4)CN3)cc2)cc1
- inhibition (Dipeptidyl peptidase 1 [1]): 99%
- inhibition (Dipeptidyl peptidase 1 [2]): 99.7%
- IC50 (Dipeptidyl peptidase 1 [3]): 10.2 nM
- IC50 (Dipeptidyl peptidase 1 [4]): 69 nM
- remaining at 15 h [5]: 0%
- half-life [6]: 0.56 h

Compound: N#Cc1ccc(-c2ccc(C[C@@H](C#N)NC(=O)[C@@H]3CC4(CCC4)CN3)cc2)cc1
- inhibition (Dipeptidyl peptidase 1 [1]): 97.2%
- inhibition (Dipeptidyl peptidase 1 [2]): 98.2%
- IC50 (Dipeptidyl peptidase 1 [3]): 27.8 nM
- IC50 (Dipeptidyl peptidase 1 [4]): 150 nM

Compound: N#Cc1ccc(-c2ccc(C[C@@H](C#N)NC(=O)C3(N)CCOCC3)cc2)cc1
- inhibition (Dipeptidyl peptidase 1 [1]): 99.2%
- inhibition (Dipeptidyl peptidase 1 [2]): 99.9%
- remaining at 1 h [30]: 15%
- half-life [6]: 0.36 h

Compound: N#Cc1ccc(-c2ccc(C[C@@H](C#N)NC(=O)[C@@H]3CN4CCC[C@@H]4CN3)cc2)cc1
- inhibition (Dipeptidyl peptidase 1 [1]): 4.63%
- inhibition (Dipeptidyl peptidase 1 [2]): 22.8%

Compound: N#Cc1ccc(-c2ccc(C[C@@H](C#N)NC(=O)[C@@H]3CN4CCC[C@H]4CN3)cc2)cc1
- inhibition (Dipeptidyl peptidase 1 [1]): 1.2%
- inhibition (Dipeptidyl peptidase 1 [2]): 0%

Compound: N#Cc1ccc(-c2ccc(C[C@@H](C#N)NC(=O)[C@@H]3C[C@@H]4C[C@@H]4N3)cc2)cc1
- inhibition (Dipeptidyl peptidase 1 [1]): 83.9%
- inhibition (Dipeptidyl peptidase 1 [2]): 97.9%
- IC50 (Dipeptidyl peptidase 1 [3]): 223 nM

Compound: N#Cc1ccc(-c2ccc(C[C@@H](C#N)NC(=O)[C@@H]3C[C@H]4CCC[C@@H]4N3)cc2)cc1
- inhibition (Dipeptidyl peptidase 1 [1]): 6.55%
- inhibition (Dipeptidyl peptidase 1 [2]): 50.1%
- remaining at 15 h [5]: 100%

Compound: N#Cc1ccc(-c2ccc(C[C@@H](C#N)NC(=O)[C@@H](N)C34CC5CC(CC(O)(C5)C3)C4)cc2)cc1
- inhibition (Dipeptidyl peptidase 1 [1]): 3.29%
- inhibition (Dipeptidyl peptidase 1 [2]): 2.19%

Compound: N#Cc1ccc(-c2ccc(C[C@@H](C#N)NC(=O)[C@@H]3CC4CCCC[C@@H]4N3)cc2)cc1 (single isomer, unassigned)
- inhibition (Dipeptidyl peptidase 1 [1]): 88.7%
- inhibition (Dipeptidyl peptidase 1 [2]): 99%
- IC50 (Dipeptidyl peptidase 1 [3]): 154 nM
- IC50 (Dipeptidyl peptidase 1 [4]): 1720 nM

Compound: Cn1c(=O)oc2ccc(-c3ccc(C[C@@H](C#N)NC(=O)[C@@H]4CNCCCO4)cc3)cc21 [BRENSOCATIB]
- remaining at 15 h [5]: 95%
- half-life [6]: > 15 h
